Article PMC10392812 (Journal of the American Chemical Society, 2023)
pIC50: −log10 of the molar value.

Target: T1, EDC3 (Homo sapiens, UniProt Q96F86)
T1 sequence (Q96F86 1-508): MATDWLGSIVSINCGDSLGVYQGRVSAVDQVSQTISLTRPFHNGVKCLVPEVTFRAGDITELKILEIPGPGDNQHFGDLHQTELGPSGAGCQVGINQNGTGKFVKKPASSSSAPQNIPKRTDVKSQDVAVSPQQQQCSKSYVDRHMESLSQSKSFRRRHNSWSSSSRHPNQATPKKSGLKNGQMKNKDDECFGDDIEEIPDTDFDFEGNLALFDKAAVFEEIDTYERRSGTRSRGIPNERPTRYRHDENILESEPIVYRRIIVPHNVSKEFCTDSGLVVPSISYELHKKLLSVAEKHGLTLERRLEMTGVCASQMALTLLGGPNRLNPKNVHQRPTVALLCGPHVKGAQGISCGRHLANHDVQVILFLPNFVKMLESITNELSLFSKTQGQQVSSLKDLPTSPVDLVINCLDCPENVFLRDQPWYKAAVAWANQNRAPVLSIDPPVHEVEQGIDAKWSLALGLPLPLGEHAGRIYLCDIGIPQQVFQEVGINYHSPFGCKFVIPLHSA
Assay: competitive gel-based ABPP in situ
Type: cell-based
Summary of the method: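 Recombinant EDC3-expressing HEK293T cells pretreated with test compound (0.1–100 µM, 2 h); lysed, and soluble proteomes labelled with HHS-465 Tyr/Lys-reactive sulfonyl-triazole probe (100 µM, 1 h, RT). CuAAC to rhodamine-azide, SDS-PAGE and in-gel fluorescence scanning. IC50 estimated from dose-dependent loss of EDC3 probe labelling; mean ± SEM, n = 3 biologically independent replicates.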

pIC50: ~5.22
Structure (SMILES): COc1ccc(S(=O)(=O)n2cc(CS(C)(=O)=O)nn2)cc1 [AHL-030]
